Consider eleven compounds from ChEMBL document CHEMBL1137710, “Synthesis and in vitro antitumor activity of new quinoxaline derivatives” (2009).

What all share (assay type): functional
The subject of one test is HCT-15. Nature of the test: Growth inhibition of human HCT15 cells after 48 hrs by sulforhodamine B assay. Conditions: HCT-15, 48 h; for TGI: read-out: pTGI (converted). The gist of the method:
(§1)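 NCI 60-human-tumor-cell-line panel, with compounds tested over a 5-log dose range. Values are taken from dose-response curves as log10 molar concentrations: GI50 is 50% net growth inhibition, TGI is total growth inhibition, and LC50 is 50% net cell death.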
Background: Sulforhodamine B stains cellular protein and so reports cell mass.

The test system of a further test is MDA-N. Nature of the test: Growth inhibition of human MDA-N cells after 48 hrs by sulforhodamine B assay. Conditions: for CC50: read-out: pLC50 (the source's name) (converted); for TGI: read-out: pTGI (converted).
Another test deals with HCC 2998. Kind of test: Growth inhibition of human HCC2998 cells after 48 hrs by sulforhodamine B assay. The conditions noted are these: HCC 2998, 48 h; for TGI: read-out: pTGI (converted). In a few lines:
as §1

For the compound `Nc1cc(N)c2nc(-c3ccccc3)c(Oc3ccc(Cl)c(Cl)c3)nc2c1`, in the test on HCT-15, the GI50 was 20 µM, the LC50 was over 100 µM and the TGI is over 100 µM.

Regarding `Nc1cc(N)c2nc(-c3ccccc3)c(Sc3ccc(F)cc3)nc2c1`, in the test with HCT-15, the GI50 was 13.5 µM, the LC50 is 56.2 µM and the TGI is 27.5 µM.

In the case of `COc1ccc(Oc2nc3cc(N)cc(N)c3nc2-c2ccccc2)cc1`, in the test on HCT-15, the GI50 was 52.5 µM, the LC50 is over 100 µM and the TGI is over 100 µM. In the test on MDA-N, the GI50 was 35.5 µM, the CC50 was over 100 µM and the TGI was over 100 µM.

Turning to `COc1cc(OC)cc(Oc2nc3cc(N)cc(N)c3nc2-c2ccccc2)c1`, in the test on HCC 2998, it took 2.51 µM to inhibit growth by half (GI50) and the TGI was 13.8 µM. Besides, in the test on HCT-15, the GI50 was 2.04 µM and the TGI was 12.3 µM.

With `COc1cc(CNc2nc3cc(N)cc(N)c3nc2-c2ccccc2)cc(OC)c1OC`, in the test on HCT-15, the 50% growth inhibitory concentration (GI50) is 3.24 µM, the LC50 is over 50.1 µM and the TGI is 13.8 µM.

`Nc1cc(N)c2nc(-c3ccccc3)c(NCc3ccc(F)cc3)nc2c1`: in the test on HCT-15, the GI50 was 3.31 µM, the median lethal concentration (LC50) is over 100 µM and the TGI is 19.1 µM.

Regarding `COc1ccc(CNc2nc3cc(N)cc(N)c3nc2-c2ccccc2)cc1`, in the test with HCC 2998, the GI50 is 21.9 µM, the LC50 (50% net cell kill) is over 100 µM and the TGI is 51.3 µM. Further, in the test on HCT-15, the GI50 is 15.8 µM, the LC50 is 75.9 µM and the TGI is 34.7 µM. Besides, in the test on MDA-N, the concentration for 50% growth inhibition (GI50) was 14.1 µM, the CC50 is 53.7 µM and the TGI was 27.5 µM.

`COc1ccc(CNc2nc3cc(N)cc(N)c3nc2-c2ccccc2)cc1OC`: in the test with HCC 2998, the GI50 was 22.9 µM, the LC50 (50% net cell kill) was over 100 µM and the TGI is 56.2 µM. In the test on HCT-15, the GI50 is 30.2 µM, the LC50 was over 100 µM and the TGI was over 100 µM.

On to `Nc1cc(N)c2nc(-c3ccccc3)c(Oc3ccc(F)cc3)nc2c1`, for which, in the test on HCT-15, the GI50 is 36.3 µM, the LC50 was over 100 µM and the TGI is over 100 µM.

As to `Nc1cc(N)c2nc(-c3ccccc3)c(NCc3ccc(Cl)c(Cl)c3)nc2c1`, in the test with HCT-15, the GI50 is 4.68 µM, the LC50 was over 100 µM and the TGI is over 100 µM.

In the test with HCT-15, `COc1cc(CNc2nc3cc(N)cc(N)c3nc2-c2ccccc2)cc(OC)c1` gave a GI50 of 19.5 µM. Further, in the test on MDA-N, the 50% growth inhibitory concentration (GI50) is 2.34 µM, the CC50 was over 100 µM and the TGI was 5.25 µM.

By GI50 is commonly meant the concentration that inhibits growth by half. A lower GI50 goes with greater sensitivity of the cells. One may read the LC50 as the concentration lethal to half of the exposed cells or organisms.
